Test results taken from ChEMBL document CHEMBL5058577, “EUbOPEN Chemogenomics Library 2 (Multiplex)” (2022).

Tested on: Fibroblast
Experiment: Multiplex assay against human fibroblast
Type: toxicity, cell-based
How it was run: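 At seeding, live cells were stained with Hoechst33342, BioTracker Green Microtubule Cytoskeleton Dye, MitoTracker Red and Annexin V Alexa Fluor 680. After compound addition they were imaged on a CQ1 microscope at 37°C and 5% CO2, and CellPathfinder machine-learning gating sorted them into Hoechst high-intensity objects or normal cells, with normal cells further split into healthy, pyknosed or fragmented nuclei and pyknosed cells into mitotic or apoptotic. Tubulin, mitochondrial-mass and membrane-permeability phenotypes are given as per cents of cells with healthy nuclei.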

[1] = 12 h, 1 µM, compound concentration 1 uM, replicate 1
[2] = 12 h, 1 µM, compound concentration 1 uM, replicate 2
[3] = 12 h, 10 µM, compound concentration 10 uM, replicate 1
[4] = 12 h, 10 µM, compound concentration 10 uM, replicate 2
[5] = 24 h, 1 µM, compound concentration 1 uM, replicate 1
[6] = 24 h, 1 µM, compound concentration 1 uM, replicate 2
[7] = 24 h, 10 µM, compound concentration 10 uM, replicate 1
[8] = 24 h, 10 µM, compound concentration 10 uM, replicate 2
[9] = 48 h, 1 µM, compound concentration 1 uM, replicate 1
[10] = 48 h, 1 µM, compound concentration 1 uM, replicate 2
[11] = 48 h, 10 µM, compound concentration 10 uM, replicate 1
[12] = 48 h, 10 µM, compound concentration 10 uM, replicate 2

`O=C1[C@H](Cc2ccc(O)cc2)N2C(=O)CCN(C(=O)NCc3ccccc3)[C@H]2CN1Cc1cccc2ccccc12` was tested, and the “Population Apoptotic (%)” value [1] was 32%, the “Population Fragmented Nuclei (%)” value [1] was 18% and the “Population Healthy Nuclei (%)” value [1] was 57%. For the same molecule, the “Population Hoechst High Intensity Objects (%)” value [1] was 3%, the “Population Membrane Permeable-Phenotype (%)” value [1] was 0% and the “Population Mitochondria Different-Phenotype (%)” value [1] was 11%. For the same molecule, the “Population Mitotic Cells (%)” value [1] was 67%, the “Population Normal (%)” value [1] was 96% and the “Population Pyknosed Nuclei (%)” value [1] was 24%. The “Population Tubulin-Different-Phenotype (%)” value [1] was 47%, the “Total Cell Count” value [1] was 160 and the “Population Apoptotic (%)” value [2] was 30%. For the same molecule, the “Population Fragmented Nuclei (%)” value [2] was 27%, the “Population Healthy Nuclei (%)” value [2] was 45% and the “Population Hoechst High Intensity Objects (%)” value [2] was 2%. For the same molecule, the “Population Membrane Permeable-Phenotype (%)” value [2] was 5%, the “Population Mitochondria Different-Phenotype (%)” value [2] was 13% and the “Population Mitotic Cells (%)” value [2] was 69%. The “Population Normal (%)” value [2] was 97%, the “Population Pyknosed Nuclei (%)” value [2] was 26% and the “Population Tubulin-Different-Phenotype (%)” value [2] was 58%. For the same molecule, the “Total Cell Count” value [2] was 152, the “Population Apoptotic (%)” value [3] was 35% and the “Population Fragmented Nuclei (%)” value [3] was 18%. For the same molecule, the “Population Healthy Nuclei (%)” value [3] was 58%, the “Population Hoechst High Intensity Objects (%)” value [3] was 8% and the “Population Membrane Permeable-Phenotype (%)” value [3] was 0%. For the same molecule, the “Population Mitochondria Different-Phenotype (%)” value [3] was 24%, the “Population Mitotic Cells (%)” value [3] was 64% and the “Population Normal (%)” value [3] was 91%. The “Population Pyknosed Nuclei (%)” value [3] was 23%, the “Population Tubulin-Different-Phenotype (%)” value [3] was 84% and the “Total Cell Count” value [3] was 146. For the same molecule, the “Population Apoptotic (%)” value [4] was 45%, the “Population Fragmented Nuclei (%)” value [4] was 23% and the “Population Healthy Nuclei (%)” value [4] was 45%. For the same molecule, the “Population Hoechst High Intensity Objects (%)” value [4] was 9%, the “Population Membrane Permeable-Phenotype (%)” value [4] was 8% and the “Population Mitochondria Different-Phenotype (%)” value [4] was 15%. For the same molecule, the “Population Mitotic Cells (%)” value [4] was 55%, the “Population Normal (%)” value [4] was 90% and the “Population Pyknosed Nuclei (%)” value [4] was 30%. For the same molecule, the “Population Tubulin-Different-Phenotype (%)” value [4] was 83%, the “Total Cell Count” value [4] was 144 and the “Population Apoptotic (%)” value [5] was 42%. For the same molecule, the “Population Fragmented Nuclei (%)” value [5] was 16%, the “Population Healthy Nuclei (%)” value [5] was 62% and the “Population Hoechst High Intensity Objects (%)” value [5] was 3%. For the same molecule, the “Population Membrane Permeable-Phenotype (%)” value [5] was 3%, the “Population Mitochondria Different-Phenotype (%)” value [5] was 7% and the “Population Mitotic Cells (%)” value [5] was 57%. For the same molecule, the “Population Normal (%)” value [5] was 96%, the “Population Pyknosed Nuclei (%)” value [5] was 21% and the “Population Tubulin-Different-Phenotype (%)” value [5] was 49%. The “Total Cell Count” value [5] was 158, the “Population Apoptotic (%)” value [6] was 28% and the “Population Fragmented Nuclei (%)” value [6] was 30%. The “Population Healthy Nuclei (%)” value [6] was 47%, the “Population Hoechst High Intensity Objects (%)” value [6] was 2% and the “Population Membrane Permeable-Phenotype (%)” value [6] was 7%. For the same molecule, the “Population Mitochondria Different-Phenotype (%)” value [6] was 8%, the “Population Mitotic Cells (%)” value [6] was 71% and the “Population Normal (%)” value [6] was 97%. The “Population Pyknosed Nuclei (%)” value [6] was 22%, the “Population Tubulin-Different-Phenotype (%)” value [6] was 58% and the “Total Cell Count” value [6] was 147. For the same molecule, the “Population Apoptotic (%)” value [7] was 44%, the “Population Fragmented Nuclei (%)” value [7] was 15% and the “Population Healthy Nuclei (%)” value [7] was 62%. The “Population Hoechst High Intensity Objects (%)” value [7] was 10%, the “Population Membrane Permeable-Phenotype (%)” value [7] was 1% and the “Population Mitochondria Different-Phenotype (%)” value [7] was 44%. The “Population Mitotic Cells (%)” value [7] was 55%, the “Population Normal (%)” value [7] was 89% and the “Population Pyknosed Nuclei (%)” value [7] was 21%. The “Population Tubulin-Different-Phenotype (%)” value [7] was 83%, the “Total Cell Count” value [7] was 141 and the “Population Apoptotic (%)” value [8] was 64%. The “Population Fragmented Nuclei (%)” value [8] was 25%, the “Population Healthy Nuclei (%)” value [8] was 47% and the “Population Hoechst High Intensity Objects (%)” value [8] was 7%. For the same molecule, the “Population Membrane Permeable-Phenotype (%)” value [8] was 13%, the “Population Mitochondria Different-Phenotype (%)” value [8] was 21% and the “Population Mitotic Cells (%)” value [8] was 35%. For the same molecule, the “Population Normal (%)” value [8] was 92%, the “Population Pyknosed Nuclei (%)” value [8] was 26% and the “Total Cell Count” value [8] was 137. For the same molecule, the “Population Apoptotic (%)” value [9] was 62%, the “Population Fragmented Nuclei (%)” value [9] was 22% and the “Population Healthy Nuclei (%)” value [9] was 59%. The “Population Hoechst High Intensity Objects (%)” value [9] was 7%, the “Population Membrane Permeable-Phenotype (%)” value [9] was 2% and the “Population Mitochondria Different-Phenotype (%)” value [9] was 7%. The “Population Mitotic Cells (%)” value [9] was 37%, the “Population Normal (%)” value [9] was 92% and the “Population Pyknosed Nuclei (%)” value [9] was 17%. The “Population Tubulin-Different-Phenotype (%)” value [9] was 54%, the “Total Cell Count” value [9] was 164 and the “Population Apoptotic (%)” value [10] was 54%. The “Population Fragmented Nuclei (%)” value [10] was 37%, the “Population Healthy Nuclei (%)” value [10] was 45% and the “Population Hoechst High Intensity Objects (%)” value [10] was 5%. For the same molecule, the “Population Membrane Permeable-Phenotype (%)” value [10] was 5%, the “Population Mitochondria Different-Phenotype (%)” value [10] was 6% and the “Population Mitotic Cells (%)” value [10] was 45%. For the same molecule, the “Population Normal (%)” value [10] was 94%, the “Population Tubulin-Different-Phenotype (%)” value [10] was 48% and the “Total Cell Count” value [10] was 135. The “Population Apoptotic (%)” value [11] was 85%, the “Population Fragmented Nuclei (%)” value [11] was 21% and the “Population Healthy Nuclei (%)” value [11] was 58%. The “Population Hoechst High Intensity Objects (%)” value [11] was 15%, the “Population Membrane Permeable-Phenotype (%)” value [11] was 0% and the “Population Mitochondria Different-Phenotype (%)” value [11] was 50%. The “Population Mitotic Cells (%)” value [11] was 14%, the “Population Normal (%)” value [11] was 84% and the “Population Pyknosed Nuclei (%)” value [11] was 20%. For the same molecule, the “Population Tubulin-Different-Phenotype (%)” value [11] was 85%, the “Total Cell Count” value [11] was 124 and the “Population Apoptotic (%)” value [12] was 66%. The “Population Fragmented Nuclei (%)” value [12] was 32%, the “Population Healthy Nuclei (%)” value [12] was 53% and the “Population Hoechst High Intensity Objects (%)” value [12] was 10%. For the same molecule, the “Population Membrane Permeable-Phenotype (%)” value [12] was 5%, the “Population Mitochondria Different-Phenotype (%)” value [12] was 38% and the “Population Mitotic Cells (%)” value [12] was 33%. The “Population Normal (%)” value [12] was 89%, the “Population Pyknosed Nuclei (%)” value [12] was 14% and the “Population Tubulin-Different-Phenotype (%)” value [12] was 94%. The “Total Cell Count” value [12] was 119.
